Assay results taken from article PMC7658073 (Clinical Pharmacokinetics, 2020).
Where two headings read alike, the source gives them in different places. Marks after values point to notes of the source that are not given here.

Assays:
UGT2B4 = target: T1, UGT2B4 (Homo sapiens, UniProt P06133); assay: Inhibitory potency towards UGT isoforms: UGT2B4; assay type: in vitro ADME
T1 sequence (P06133 24-528): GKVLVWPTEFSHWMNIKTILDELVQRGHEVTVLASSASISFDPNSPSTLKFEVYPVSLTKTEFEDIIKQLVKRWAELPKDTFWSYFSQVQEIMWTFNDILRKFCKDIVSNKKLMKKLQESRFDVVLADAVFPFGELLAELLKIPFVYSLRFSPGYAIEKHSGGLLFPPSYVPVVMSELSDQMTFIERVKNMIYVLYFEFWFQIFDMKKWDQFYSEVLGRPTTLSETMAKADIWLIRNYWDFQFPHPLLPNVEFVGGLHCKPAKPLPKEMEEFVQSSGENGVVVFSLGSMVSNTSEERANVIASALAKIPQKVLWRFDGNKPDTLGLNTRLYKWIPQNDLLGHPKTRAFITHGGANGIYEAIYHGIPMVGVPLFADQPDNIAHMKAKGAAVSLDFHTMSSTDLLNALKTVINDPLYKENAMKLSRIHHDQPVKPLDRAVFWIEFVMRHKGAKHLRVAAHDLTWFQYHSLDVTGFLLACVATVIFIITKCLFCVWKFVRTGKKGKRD

Human mass balance study = assay type: in vivo; settings: 14C-labeled vericiguat 5 mg oral
In short: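 Open-label, non-randomized, non-placebo-controlled study in six healthy male volunteers. Single oral solution of 5 mg [14C]-labelled test compound given fasting. Urine and feces collected up to 336 h and total radioactivity measured as % of dose, summarized descriptively as mean (range). Plasma components expressed as share of total radioactivity AUC.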

[1] = ref data on file, cited from earlier work
[2] = target: T2, organic cation transporter 1 (Homo sapiens, UniProt O15245); assay: Substrate properties towards OCT1; assay type: in vitro ADME
T2 sequence (O15245 1-554): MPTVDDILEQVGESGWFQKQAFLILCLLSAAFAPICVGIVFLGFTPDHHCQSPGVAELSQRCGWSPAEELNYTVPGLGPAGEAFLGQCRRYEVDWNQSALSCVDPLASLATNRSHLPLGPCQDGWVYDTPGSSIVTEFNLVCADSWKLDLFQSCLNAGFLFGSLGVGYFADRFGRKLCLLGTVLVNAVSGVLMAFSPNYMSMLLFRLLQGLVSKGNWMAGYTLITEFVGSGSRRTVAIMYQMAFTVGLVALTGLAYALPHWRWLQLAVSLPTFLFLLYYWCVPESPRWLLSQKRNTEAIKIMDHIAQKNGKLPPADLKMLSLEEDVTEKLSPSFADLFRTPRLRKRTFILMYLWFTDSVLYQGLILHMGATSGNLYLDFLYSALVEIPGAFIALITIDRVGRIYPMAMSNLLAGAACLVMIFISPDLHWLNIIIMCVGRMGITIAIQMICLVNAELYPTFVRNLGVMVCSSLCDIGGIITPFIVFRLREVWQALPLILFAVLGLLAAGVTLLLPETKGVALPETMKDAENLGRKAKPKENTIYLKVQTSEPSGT

UGT1A9 = target: T3, UGT1A9 (Homo sapiens, UniProt O60656); assay: Inhibitory potency towards UGT isoforms: UGT1A9; assay type: in vitro ADME
T3 sequence (O60656 26-530): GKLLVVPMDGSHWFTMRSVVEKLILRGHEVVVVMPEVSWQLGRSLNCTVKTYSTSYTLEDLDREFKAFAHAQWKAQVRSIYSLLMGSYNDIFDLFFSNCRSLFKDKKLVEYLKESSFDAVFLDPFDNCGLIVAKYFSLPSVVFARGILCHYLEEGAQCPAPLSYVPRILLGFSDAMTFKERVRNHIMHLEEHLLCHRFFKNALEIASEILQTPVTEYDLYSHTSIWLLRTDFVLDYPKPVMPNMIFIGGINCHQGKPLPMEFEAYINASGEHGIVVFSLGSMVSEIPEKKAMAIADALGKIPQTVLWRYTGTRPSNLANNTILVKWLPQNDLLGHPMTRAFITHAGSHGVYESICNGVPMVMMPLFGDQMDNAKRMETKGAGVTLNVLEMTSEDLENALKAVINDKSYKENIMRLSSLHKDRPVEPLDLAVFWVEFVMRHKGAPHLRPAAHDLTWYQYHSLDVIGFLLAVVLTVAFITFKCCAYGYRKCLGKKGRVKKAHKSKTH

[3] = Phase I DDI study with digoxin; assay type: in vivo, human; settings: with digoxin 0.375 mg QD vs vericiguat 10 mg alone, fed
P-glycoprotein = P-glycoprotein (Homo sapiens, UniProt P08183); assay: Substrate properties towards P-gp; assay type: in vitro ADME
Sequence of P-glycoprotein (P08183 whole entry): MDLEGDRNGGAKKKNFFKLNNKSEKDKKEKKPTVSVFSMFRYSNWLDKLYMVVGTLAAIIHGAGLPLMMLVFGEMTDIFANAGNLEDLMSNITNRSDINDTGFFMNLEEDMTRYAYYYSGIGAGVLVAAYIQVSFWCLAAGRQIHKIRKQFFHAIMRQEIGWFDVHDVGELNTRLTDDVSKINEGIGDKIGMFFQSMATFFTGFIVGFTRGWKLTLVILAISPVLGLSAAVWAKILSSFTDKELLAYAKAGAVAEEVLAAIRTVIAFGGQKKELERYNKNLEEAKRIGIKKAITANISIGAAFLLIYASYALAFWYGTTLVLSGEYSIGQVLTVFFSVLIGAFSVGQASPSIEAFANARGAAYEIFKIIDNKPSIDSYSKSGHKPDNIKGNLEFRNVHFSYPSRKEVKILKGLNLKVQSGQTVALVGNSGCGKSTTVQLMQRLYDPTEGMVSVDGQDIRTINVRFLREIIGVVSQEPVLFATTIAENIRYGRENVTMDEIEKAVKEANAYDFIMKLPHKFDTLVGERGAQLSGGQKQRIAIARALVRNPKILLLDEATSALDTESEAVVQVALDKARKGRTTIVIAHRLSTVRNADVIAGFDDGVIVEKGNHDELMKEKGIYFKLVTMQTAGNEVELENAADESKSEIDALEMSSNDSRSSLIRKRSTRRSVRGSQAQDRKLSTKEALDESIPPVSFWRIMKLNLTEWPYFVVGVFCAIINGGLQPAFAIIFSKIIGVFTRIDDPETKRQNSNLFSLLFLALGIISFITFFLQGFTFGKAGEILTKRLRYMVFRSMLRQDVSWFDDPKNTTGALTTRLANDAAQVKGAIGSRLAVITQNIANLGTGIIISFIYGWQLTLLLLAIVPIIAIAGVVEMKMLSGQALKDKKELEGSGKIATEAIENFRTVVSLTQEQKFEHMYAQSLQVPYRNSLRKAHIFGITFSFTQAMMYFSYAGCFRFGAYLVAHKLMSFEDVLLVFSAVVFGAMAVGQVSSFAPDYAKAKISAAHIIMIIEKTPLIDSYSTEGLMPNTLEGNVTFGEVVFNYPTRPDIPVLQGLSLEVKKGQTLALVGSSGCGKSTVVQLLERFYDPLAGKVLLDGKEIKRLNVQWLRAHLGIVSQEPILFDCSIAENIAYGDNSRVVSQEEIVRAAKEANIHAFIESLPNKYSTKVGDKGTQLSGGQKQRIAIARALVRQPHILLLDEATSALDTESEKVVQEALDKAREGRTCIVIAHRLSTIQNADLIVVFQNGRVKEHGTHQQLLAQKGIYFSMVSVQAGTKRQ

[4] = target: T2, organic cation transporter 1; assay: Inhibitory potency towards OCT1; assay type: in vitro ADME
[5] = pKa and pH-dependent solubility; assay type: physicochemical
UGT1A1 = target: T4, UGT1A1 (Homo sapiens, UniProt P22309); assay: Inhibitory potency towards UGT isoforms; assay type: in vitro ADME
T4 sequence (P22309 26-533): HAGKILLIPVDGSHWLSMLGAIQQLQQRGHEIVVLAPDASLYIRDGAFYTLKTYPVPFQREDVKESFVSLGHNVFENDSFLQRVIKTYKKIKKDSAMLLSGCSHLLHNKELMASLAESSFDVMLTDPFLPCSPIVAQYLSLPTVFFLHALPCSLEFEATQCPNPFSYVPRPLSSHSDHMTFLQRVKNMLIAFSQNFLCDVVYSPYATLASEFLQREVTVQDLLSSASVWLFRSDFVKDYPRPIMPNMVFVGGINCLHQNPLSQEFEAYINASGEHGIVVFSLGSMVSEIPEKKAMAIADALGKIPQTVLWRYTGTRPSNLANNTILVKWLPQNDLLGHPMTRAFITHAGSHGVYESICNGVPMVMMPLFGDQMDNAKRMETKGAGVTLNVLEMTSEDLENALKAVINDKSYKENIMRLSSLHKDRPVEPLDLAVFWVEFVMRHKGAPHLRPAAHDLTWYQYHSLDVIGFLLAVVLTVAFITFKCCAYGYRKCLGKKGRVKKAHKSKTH

[6] = % of dose, listed as vericiguat
[7] = following a 10-mg dose once daily

For `COC(=O)Nc1c(N)nc(-c2nn(Cc3ccccc3F)c3ncc(F)cc23)nc1N` [Vericiguat], which IC50 (UGT2B4) is on record?
Its IC50 is > 50 µM.

What about the “Share of total radioactivity AUC in human plasma” value (Human mass balance study) of the same molecule?
Its value is 27%.

What about the “Excretion in feces (range)” value (Human mass balance study; % of dose) of the same molecule?
Its value is 42.6 (38.3–46.5) %.

What about the “Excretion in urine (range)” value (Human mass balance study; % of dose) of the same molecule?
The value was 9.0 (6.1–16.1) %.

What about the “Total excretion of analyte (urine plus feces) (range)” value (Human mass balance study; % of dose) of the same molecule?
The value was 51.6 (46.0–62.6) %.

And the “Excretion in feces (range)” value (Human mass balance study; [6])?
Its value is 43%.

What about the “Excretion in urine (range)” value (Human mass balance study; [6]) of the same molecule?
Its value is 9.0%.

And the “Radioactivity excreted via feces” value (Human mass balance study; % of dose, mean (range))?
The value was 45.2 (40.1–49.9) %.

And the “Radioactivity excreted via urine” value (Human mass balance study; % of dose, mean (range))?
The value was 53.1^b (49.9–56.1) %.

What about the “Projected unbound inlet Cmax” value [1, 7] of the same molecule?
The value was 30 nM.

And the “Unbound Cmax” value [1, 7]?
The value was “approximately 0.02 µM”.

What about the “Unbound Cmax” value ([1]; multiple-dose oral 10 mg once daily in patients with HFrEF) of the same molecule?
Its value is “approximately 0.02 µM”.

And the Cmax ([1]; read-out: Total Cmax, following a 10-mg dose once daily)?
The Cmax was ~800 nM.

And the “Substrate of organic cation transporter 1” value [2]?
Its value is “not a substrate”.

What about the IC50 (UGT1A9) of the same molecule?
The IC50 was 10.6 µM.

What about the Ki (UGT1A9) of the same molecule?
The Ki was 6.6 µM.

What about the “AUC of vericiguat, point estimate of treatment ratio” value [3] of the same molecule?
Its value is 0.980.

What about the “Cmax of vericiguat, point estimate of treatment ratio” value [3] of the same molecule?
The value was 1.009.

What about the “Substrate of P-glycoprotein” value (P-glycoprotein) of the same molecule?
Its value is “substrate”.

What about the IC50 [4] of the same molecule?
The IC50 was > 50 µM.

What about the “pH dependence of solubility” value [5] of the same molecule?
Its value is “lower in neutral conditions compared with acidic conditions”.

What about the pKa [5] of the same molecule?
Its pKa is 4.7.

What about the IC50 (UGT1A1) of the same molecule?
The IC50 was > 50 µM.
